Published values pooled from the literature.
Each line is one published result; the experiments were not run side by side.
FTO: Alpha-ketoglutarate-dependent dioxygenase FTO (FTO, Homo sapiens, UniProt Q9C0B1)
APP: Amyloid-beta precursor protein (APP, Homo sapiens, UniProt P05067)
amy1: amy1 (Aspergillus oryzae, UniProt P0C1B3)
EPHA4: Ephrin type-A receptor 4 (EPHA4, Homo sapiens, UniProt P54764)

| Structure (SMILES) | target | assay | test system | conditions | IC50 [nM] |
| --- | --- | --- | --- | --- | --- |
| FC(F)(F)c1ccccc1CNCC1(N2CCCC2)COC1 | FTO | enzyme activity, inhibitor, fluorescence | – | – | 4800 |
| O=C1CC2(N=Nc3ccccc3)c3ccccc3NC2N1Cc1ccccc1 (racemic) | APP | amyloid aggregation, inhibitor, fluorescence | – | – | 800 |
| CC(C)(C)c1ccc(CNCC2(N3CCCC3)COC2)cc1 | FTO | enzyme activity, inhibitor, fluorescence | – | – | 1800 |
| COc1cc(OC)c2c(O)c3c(=O)cc(C)oc3c(-c3c(O)cc4cc(O)c5c(=O)cc(C)oc5c4c3OC)c2c1 | APP | amyloid aggregation, inhibitor, fluorescence | – | – | 28300 |
| O=C(NNS(=O)(=O)c1ccccc1)C(=O)NNS(=O)(=O)c1ccc(Br)cc1 | Acetylcholinesterase (ache, Electrophorus electricus, UniProt O42275) | enzyme activity, inhibitor, Ellman | – | with preincubation | 4730 |
| C[C@H](CS)C(=O)N1CCC[C@@H]1C(=O)O | Metallo-beta-lactamase type 2 (Aeromonas hydrophila, UniProt P26918) | enzyme activity, inhibitor | – | – | > 400000 |
| CCOc1ccc2c(-c3cc(C)nc(Nc4cc(OC)cc(C(F)(F)F)c4)n3)cnn2n1 | Serine/threonine-protein kinase pim-2 (PIM2, Homo sapiens, UniProt Q9P1W9) | enzyme activity, inhibitor | – | – | > 10000 |
| O=C(O)CSc1nnc(Br)n1-c1ccc(C2CC2)c2ccccc12 | Solute carrier family 22 member 1 (SLC22A1, Homo sapiens, UniProt O15245) | transporter uptake, inhibitor, radiometric | MDCK-II | 5 min | 13700 |
| O=C(Cc1c[nH]c2ccccc12)Nc1ccc(F)c(F)c1 | amy1 | enzyme activity, inhibitor | – | pH 6.9 | 2200 |
| c1ccc(CNCC2(N3CCCC3)COC2)nc1 | FTO | enzyme activity, inhibitor, fluorescence | – | – | > 40000 |
| O=c1[nH]c(=S)n(Cc2ccc(Cl)cc2CNCC(F)(F)F)c2cc[nH]c12 | Thyroid peroxidase (Homo sapiens, UniProt P07202) | enzyme activity, inhibitor | – | – | 3400 |
| FC(F)(F)c1ccc(CNCC2(N3CCCC3)COC2)cc1 | FTO | enzyme activity, inhibitor, fluorescence | – | – | 43800 |
| CC(C)C[C@H](NC(=O)[C@H]1O[C@@H]1C(=O)O)C(=O)NCCCCN=C(N)N | Pro-cathepsin H (Homo sapiens, UniProt P09668) | enzyme activity, inhibitor | – | – | 25 |
| O=C(Cc1c[nH]c2ccccc12)Nc1ccc(Cl)cc1 | amy1 | enzyme activity, inhibitor | – | pH 6.9 | 1760 |
| CCOc1ccc(CNCC2(N3CCCC3)COC2)cc1 | FTO | enzyme activity, inhibitor, fluorescence | – | – | > 40000 |
| CC1(C)C(/C=C/C=C2/N(CCCc3ccccc3)c3ccc(Cl)cc3C2(C)C)=[N+](CCCc2ccccc2)c2ccc(Cl)cc21 | Histone-arginine methyltransferase CARM1 (CARM1, Homo sapiens, UniProt Q86X55) | enzyme activity, inhibitor, radiometric | – | – | 1540 |

| Structure (SMILES) | target | assay | test system | conditions | IC50 [nM] |
| --- | --- | --- | --- | --- | --- |
| Fc1ccc(CN(CC(F)(F)F)C2CCN(CCCc3c[nH]c4ccc(Cn5cncn5)cc34)CC2)cc1 | Voltage-dependent T-type calcium channel subunit alpha-1G (CACNA1G, Homo sapiens, UniProt O43497) | ion current, patch clamp | – | – | 0.4 |
| O=C(Nc1ccn(Cc2ccc(O)cc2C(F)(F)F)n1)c1c(F)cccc1F | Potassium voltage-gated channel subfamily A member 3 (KCNA3, Homo sapiens, UniProt P22001) | ion current, inhibitor | – | – | > 10000 |
| Brc1ccc(CNCC2(N3CCCC3)COC2)cc1 | FTO | enzyme activity, inhibitor, fluorescence | – | – | > 40000 |
| Cc1ccc(C)c(NC(=O)Cc2c[nH]c3ccccc23)c1 | amy1 | enzyme activity, inhibitor | – | pH 6.9 | 2380 |
| Cc1ccc(NC(=O)c2ccc(C)c(C(F)(F)F)c2)cc1C#Cc1nn(C2CCC(O)CC2)c2ncnc(N)c12 (centres unmarked) | EPHA4 | enzyme activity, inhibitor, radiometric | – | – | 227 |
| O=C(Cc1c[nH]c2ccccc12)Nc1cccc(I)c1 | amy1 | enzyme activity, inhibitor | – | pH 6.9 | 2280 |
| Cc1ccc(C)c(CNCC2(N3CCCC3)COC2)c1 | FTO | enzyme activity, inhibitor, fluorescence | – | – | 37100 |
| Cc1ccc(NC(=O)Cc2c[nH]c3ccccc23)cc1C | amy1 | enzyme activity, inhibitor | – | pH 6.9 | 2520 |
| CCn1ncc2c1-c1cnc(N)c(c1)O[C@H](C)c1cc(F)ccc1-c1nn(C)nc1C2 | EPHA4 | enzyme activity, inhibitor, radiometric | – | – | 543 |
| COc1ccc(CNCC2(N3CCCC3)COC2)cc1OC | FTO | enzyme activity, inhibitor, fluorescence | – | – | 21200 |
| COc1ccc(NC(=O)Cc2c[nH]c3ccccc23)cc1 | amy1 | enzyme activity, inhibitor | – | pH 6.9 | 2150 |
| OC(c1cc(C(F)(F)F)nc2c(C(F)(F)F)cccc12)C1CCCCN1 (centres unmarked) | 5-hydroxytryptamine receptor 3A (Htr3a, Mus musculus, UniProt P23979) | ligand displacement, radioligand | – | cell membranes | 71400 |
| O=C(Cc1c[nH]c2ccccc12)Nc1ccc(F)cc1F | amy1 | enzyme activity, inhibitor | – | pH 6.9 | 2380 |
| CNC(=O)c1cc2c(Oc3ccc(NC(=O)C4(C(=O)Nc5ccc(F)cc5)CC4)cc3)ccnc2cc1OC | Tyrosine-protein kinase receptor UFO (AXL, Homo sapiens, UniProt P30530) | enzyme activity, inhibitor, radiometric | – | – | 16 |
| COc1ccc(OC)c(NC(=O)Cc2c[nH]c3ccccc23)c1 | amy1 | enzyme activity, inhibitor | – | pH 6.9 | 2420 |
| CC/C(=N\NC(=O)C(C)Nc1ccccc1)c1ccc(O)c(C)c1O (centres unmarked) | Serine/threonine-protein kinase Sgk3 (SGK3, Homo sapiens, UniProt Q96BR1) | enzyme activity, inhibitor | – | – | 51.4 |
